Seven molecules from ChEMBL document CHEMBL1122823, “Synthesis and receptor-binding affinity of fluorotamoxifen, a possible estrogen-receptor imaging agent” (J Med Chem, 1985) can be followed below.

Several values for one entry are separate records, joined by “and”; a condition that tells them apart may be missing. Equal values may be shown once.

For series [1], the target named is T1, Estrogen receptor (Rattus norvegicus) (UniProt P06211+Q62986). Put plainly: Uterotrophic effect in rats uterine at 500 ug/day dose in the presence of 10 ug estradiol. The conditions noted are these: Uterus. Format: functional, tissue-based.
Series [2] has as its target T1, Estrogen receptor (Rattus norvegicus). Description: Uterotrophic effect in rats uterine at 100 ug/day dose in the presence of 0.05 ug hexestrol. In kind it is functional, tissue-based. Particulars: Uterus.
Series [3] has the same target. The conditions noted are these: Uterus.
The target is the same in series [4]. Put plainly: Uterotrophic effect in rats uterine at 100 ug/day dose in the presence of 0.20 ug estradiol. Format: functional, tissue-based. Particulars: Uterus.
Series [5] shares this target. Description: Uterotrophic effect in rats uterine at 500 ug/day dose in the presence of 0.2 ug estradiol. The conditions noted are these: Uterus. In kind it is functional, tissue-based.
Series [6] shares this target. Description: Uterotrophic effect in rats uterine at 500 ug/day dose in the presence of 0.08 ug estradiol. In kind it is functional, tissue-based. Particulars: Uterus.
For series [7] the target is unchanged. Description: Uterotrophic effect in rats uterine at 100 ug/day dose in the presence of 10 ug estradiol. In kind it is functional, tissue-based. Particulars: Uterus.
Series [8] shares this target. Description: Uterotrophic effect in rats uterine at 100 ug/day dose. Format: functional, tissue-based. Particulars: Uterus.
The target is the same in series [9]. Particulars: Uterus. The source holds these as a separate data set.
Series [10] has the same target. Description: Percent uterotrophic effect at 500 ug/day dose compared to estradiol. Format: functional.
The target is the same in series [11]. Description: Uterotrophic effect in rats uterine at 1 ug/day dose in the presence of 0.08 ug estradiol. Format: functional, tissue-based. The conditions noted are these: Uterus.
Series [12] has the same target. Put plainly: Uterotrophic effect in rats uterine at 500 ug/day dose in the presence of 0.10 ug estradiol. In kind it is functional, tissue-based. The conditions noted are these: Uterus.
Series [13] shares this target.
The target is the same in series [14]. Description: Uterotrophic effect in rats uterine at 10 ug/day dose in the presence of 0.08 ug estradiol. In kind it is functional, tissue-based. The conditions noted are these: Uterus.
The target is the same in series [15]. Description: Uterotrophic effect in rats uterine at 500 ug/day dose. In kind it is functional, tissue-based. The conditions noted are these: Uterus.
Series [16] has the same target. Put plainly: Percent uterotrophic effect at 50 ug/day dose compared to estradiol. Format: functional.
For series [17] the target is unchanged. Put plainly: Uterotrophic effect in rats uterine at 50 ug/day dose. In kind it is functional, tissue-based. Particulars: Uterus.
A short description of series [18]: Dissociation constant was evaluated. Format: physicochemical. A digest of the protocol: (§1)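 Rat uterine cytosol from 19-day-old immature Sabra rats, homogenized at 0 °C in TEG buffer (pH 7.4, 10% glycerol, 0.01 M DTT) and spun to 105000g, diluted to 2 uteri/mL. […] Free ligand removed with 2.5% dextran-coated charcoal. Nonspecific binding taken with 10000-fold excess. KA = KL·A50/([L*]+KL), with free [L*] 10 nM.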

Series [19] has as its target T1, Estrogen receptor (Rattus norvegicus). Put plainly: Uterotrophic effect in rats uterine at 100 ug/day dose in the presence of 0.5 ug hexestrol. Format: functional, tissue-based. The conditions noted are these: Uterus.
For series [20] the target is unchanged. Put plainly: Uterotrophic effect in rats uterine at 100 ug/day dose in the presence of 0.1 ug estradiol. Format: functional, tissue-based. Particulars: Uterus.
For series [21] the target is unchanged. Description: Uterotrophic effect in rats uterine at 1000 ug/day dose in the presence of 0.16 ug estradiol. Particulars: Uterus. Format: functional, tissue-based.
For series [22] the target is unchanged. Description: Percent uterotrophic effect at 100 ug/day dose compared to estradiol. Format: functional.
Series [23] shares this target. Put plainly: Uterotrophic effect in rats uterine at 1000 ug/day dose. In kind it is functional, tissue-based. The conditions noted are these: Uterus.
For series [24] the target is unchanged. Put plainly: Uterotrophic effect in rats uterine at 10 ug/day dose. In kind it is functional, tissue-based. Particulars: Uterus.
Series [25] shares this target. Description: Uterotrophic effect in rats uterine at 10 ug/day dose in the presence of 0.16 ug estradiol. Format: functional, tissue-based. The conditions noted are these: Uterus.
A short description of series [26]: Dissociation constant was evaluated. In kind it is functional. A digest of the protocol:
as §1

Series [27] has as its target T1, Estrogen receptor (Rattus norvegicus). Description: Uterotrophic effect in rats at 10 ug/day dose. In kind it is functional, tissue-based. The conditions noted are these: Uterus.
Series [28] has the same target. Description: Percent uterotrophic effect at 10 ug/day dose compared to estradiol. In kind it is functional.
Series [29] has the same target. Put plainly: Uterotrophic effect in rats uterine at 0.03 ug/day dose. The conditions noted are these: Uterus. Format: functional, tissue-based.
The target is the same in series [30]. Put plainly: Uterotrophic effect in rats uterine at 0.3 ug/day dose. Format: functional, tissue-based. Particulars: Uterus.
The target is the same in series [31]. Description: Uterotrophic effect in rats at 0.1 ug/day dose. In kind it is functional, tissue-based. Particulars: Uterus.
For series [32] the target is unchanged. Put plainly: Uterotrophic effect in rats uterine at 0.01 ug/day dose. In kind it is functional, tissue-based. Particulars: Uterus.
Series [33] shares this target. The conditions noted are these: Uterus. The source holds these as a separate data set.
Series [34] shares this target. Put plainly: Percent uterotrophic effect at 0.1 ug/day dose compared to estradiol. In kind it is functional.

As to `CC/C(=C(\c1ccc(N)cc1)c1ccc(OCCN(C)C)cc1)c1ccccc1`, the Uterine weight is 67.2 in series [1]; 46 and 70.3 in series [2]; 44 in [3]; 43 in series [4]; 62 in [5]; 56.5 in series [6]. The Uterine weight stood at 57.1 in series [7]; 50.3 in series [8]; 29.6 in series [9]; 58.2 in series [11]; 46 in series [12]; 54.8 in series [14]. This molecule also showed a Uterine weight in [15] of 54. In series [10], this molecule returned an Effect of 76%. In series [13], this molecule had an A50 of 20 nM. In addition, the Max uterine weight in series [15] worked out at 54 mg.
Molecule `CC/C(=C(/c1ccc(O)cc1)c1ccc(NC(C)=O)cc1)c1ccccc1` came in with an Effect in series [16] of 98%. For the same molecule, the Max uterine weight in [17] was 65.8 mg. Also, the A50 in series [13] was 1200 nM.
Regarding `CC/C(=C(\c1ccc(NC(C)=O)cc1)c1ccc(ON(C)C)cc1)c1ccccc1`, the Effect in series [16] came out at 60%. For the same molecule, in [17], the Max uterine weight amounted to 41.8 mg.
The molecule `CC/C(=C(/CC)c1ccc(O)cc1)c1ccc(O)cc1` [DIETHYLSTILBESTROL] returned a KA in [18] of 400 pM.
As to `CC/C(=C(\c1ccc(F)cc1)c1ccc(OCCN(C)C)cc1)c1ccccc1`, the Uterine weight was determined as 70.4 in [2]; 71.2 in series [19]; 74 in [20]; 76.9 in [21]; 85.7 in series [23]; 68.9 in [24]. Also, the Uterine weight in [4] was found to be 73.8; in series [7], 80.3; in series [8] it was 76.4; in series [25] it was 72.2. In [22], this molecule gave an Effect of 108%. The same molecule registered a Max uterine weight in series [8] of 76.4 mg. In series [13], this molecule yielded an A50 of 5000 nM.
The molecule `CC/C(=C(/c1ccc(O)cc1)c1ccc(F)cc1)c1ccccc1` displayed a KA in series [26] of 63 nM. Also, the Max uterine weight in series [27] came out at 97 mg. The molecule further had an Effect in series [28] of 140%. Also, the A50 in [13] turned out to be 670 nM.
Turning to `CC[C@H](c1ccc(O)cc1)[C@@H](CC)c1ccc(O)cc1`, the Uterine weight in series [29] came to 62.6; in series [30] it was 94.5; in [3], 97.3; in series [32], 29.3; in series [9], 90.2; in series [33], 86.8. Further, the Max uterine weight in series [31] came to 62.6 mg. Moreover, in [34], the Effect was 143%.
